Experimental data reported in ChEMBL document CHEMBL1126705, “16 beta-([18F]fluoro)estrogens: systematic investigation of a new series of fluorine-18-labeled estrogens as potential imaging agents for estrogen-receptor-positive breast tumors” (J Med Chem, 1993).

What was measured:
Rattus norvegicus [1] = experiment: Tested in vivo for the biodistribution in rat uterus/muscle after 3 hours following an intravenous dose of 15 microCi of drug in 10%ethanol saline; assay type: ADME, organism-based, Muscle tissue
How it was run: (§1)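 Female Sprague-Dawley rats, 25 days old (~40–53 g), ether-anesthetized, given the 18F-labeled estrogen iv via femoral vein in 10% ethanol saline. […] Others were sacrificed by decapitation at 1 or 3 h. Blood and organs were excised, weighed and gamma counted as % injected dose/g, mean ± SD, typically n = 5 (4–6).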

Rattus norvegicus [2] = experiment: Tested in vivo for the biodistribution in rat liver at 1 hour after intravenous dose of 15 microCi of drug in 10%ethanol saline; assay type: ADME, organism-based
How it was run: (§2)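 Immature (25-day-old) female Sprague-Dawley rats, ether-anesthetized, given the fluorine-18-labeled estrogen by femoral vein injection in 10% ethanol saline. […] Other groups were killed by decapitation at 1 or 3 h. Blood and organs were weighed and gamma-counted. Data are % injected dose/g, mean ± SD, typically n = 5 per group.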

Rattus norvegicus [3] = experiment: Tested in vivo for the biodistribution in rat ovaries at 1 hour after intravenous dose of 15 microCi of drug in 10%ethanol saline; assay type: ADME, organism-based, Female gonad; how it was run: as §2
Rattus norvegicus [4] = experiment: Tested in vivo for the biodistribution in rat thymus at 1 hour after intravenous dose of 15 microCi of the drug and 15 micro g of estradiol; assay type: ADME, organism-based; how it was run: as §2
[5] = biological target: T1, Estrogen receptor (Rattus norvegicus) (UniProt P06211+Q62986)
Rattus norvegicus [6] = experiment: Tested in vivo for the biodistribution in blood of female rat at 1 hour after intravenous dose of 15 microCi of the drug and 15 u g of estradiol; assay type: ADME, organism-based
Rattus norvegicus [7] = experiment: Tested in vivo for the biodistribution in rat ovaries after 3 hours following an intravenous dose of 120 microCi of drug in 10%ethanol saline; assay type: ADME, organism-based, Female gonad; how it was run: as §2
Rattus norvegicus [8] = experiment: Tested in vivo for the biodistribution in rat uterus at 1 hour after intravenous dose of 15 microCi of the drug and 15 micro g of estradiol; assay type: ADME, organism-based; how it was run: as §1
Rattus norvegicus [9] = experiment: Tested in vivo for the biodistribution in rat thymus after 3 hours following an intravenous dose of 15 microCi of drug in 10%ethanol saline; assay type: ADME, organism-based; how it was run: as §2
[10] = Partition coefficient (logP); assay type: physicochemical; conditions: octanol/water
How it was run: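 Octanol/water log P estimated from log k'w measured by reversed-phase HPLC (Minick method) on a C8 silica column.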

Rattus norvegicus [11] = experiment: Tested in vivo for the biodistribution in rat muscle after 3 hours following an intravenous dose of 15 microCi of drug in 10%ethanol saline; assay type: ADME, organism-based, Muscle tissue; how it was run: as §2
Rattus norvegicus [12] = experiment: Tested in vivo for the biodistribution in rat kidney at 1 hour after intravenous dose of 15 microCi of the drug and 15 u g of estradiol; assay type: ADME, organism-based
Rattus norvegicus [13] = experiment: Tested in vivo for the biodistribution in rat liver after 3 hours following an intravenous dose of 15 microCi of drug in 10%ethanol saline; assay type: ADME, organism-based; how it was run: as §2
Rattus norvegicus [14] = experiment: Tested in vivo for the biodistribution in blood of female rat at 1 hour after intravenous dose of 15 microCi of drug in 10%ethanol saline; assay type: ADME, organism-based
How it was run: (§3)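 Ether-anesthetized 25-day-old female Sprague-Dawley rats (~40–53 g) got the [18F] tracer in 10% ethanol saline via femoral vein. Rats were decapitated at 1 or 3 h, and blood and organs were weighed and gamma-counted. Values are % injected dose/g as mean ± SD, n = 5 per time point.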

Rattus norvegicus [15] = experiment: Tested in vivo for the biodistribution in rat kidney after 3 hours following an intravenous dose of 15 microCi of drug in 10%ethanol saline; assay type: ADME, organism-based; how it was run: as §3
Rattus norvegicus [16] = experiment: Tested in vivo for the biodistribution in rat uterus after 3 hours following an intravenous dose of 15 microCi of drug in 10%ethanol saline; assay type: ADME, organism-based; how it was run: as §2
Rattus norvegicus [17] = experiment: Tested in vivo for the biodistribution in rat fat at 1 hour after intravenous dose of 15 microCi of the drug and 15 ug of estradiol; assay type: ADME, organism-based, Adipose tissue
Rattus norvegicus [18] = experiment: Tested in vivo for the biodistribution in rat uterus/blood at 1 hour after intravenous dose of 15 microCi of the drug and 15 micro g of estradiol; assay type: ADME, organism-based; how it was run: as §1
Rattus norvegicus [19] = experiment: Tested in vivo for the biodistribution in rat uterus/blood at 1 hour after intravenous dose of 15 microCi of drug in 10%ethanol saline; assay type: ADME, organism-based; how it was run: as §1
Rattus norvegicus [20] = experiment: Tested in vivo for the biodistribution in rat uterus/muscle at 1 hour after intravenous dose of 15 microCi of drug in 10%ethanol saline; assay type: ADME, organism-based, Muscle tissue; how it was run: as §1
[21] = biological target: T2, Alpha-fetoprotein (Rattus norvegicus) (UniProt P02773); experiment: Relative binding affinity for Alphafetoprotein
T2 sequence (whole entry): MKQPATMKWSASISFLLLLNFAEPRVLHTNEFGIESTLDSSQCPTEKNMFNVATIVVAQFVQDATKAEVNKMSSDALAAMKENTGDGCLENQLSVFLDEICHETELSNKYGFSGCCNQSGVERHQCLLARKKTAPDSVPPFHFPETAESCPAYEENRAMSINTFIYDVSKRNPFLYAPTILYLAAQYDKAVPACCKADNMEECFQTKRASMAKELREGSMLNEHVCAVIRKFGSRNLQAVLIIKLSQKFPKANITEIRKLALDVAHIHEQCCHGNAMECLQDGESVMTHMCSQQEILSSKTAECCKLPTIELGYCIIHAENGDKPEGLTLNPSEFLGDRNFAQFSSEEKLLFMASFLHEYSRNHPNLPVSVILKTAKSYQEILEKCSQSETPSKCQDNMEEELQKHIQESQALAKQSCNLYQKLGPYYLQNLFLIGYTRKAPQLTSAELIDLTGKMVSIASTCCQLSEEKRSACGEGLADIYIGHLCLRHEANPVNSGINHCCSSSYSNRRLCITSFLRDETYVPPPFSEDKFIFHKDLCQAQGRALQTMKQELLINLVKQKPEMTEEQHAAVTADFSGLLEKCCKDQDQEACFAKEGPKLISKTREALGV

Rattus norvegicus [22] = experiment: Tested in vivo for the biodistribution in rat liver at 1 hour after intravenous dose of 15 microCi of the drug and 15 u g of estradiol; assay type: ADME, organism-based; how it was run: as §2
Rattus norvegicus [23] = experiment: Tested in vivo for the biodistribution in rat muscle at 1 hour after intravenous dose of 15 microCi of drug in 10%ethanol saline; assay type: ADME, organism-based, Muscle tissue; how it was run: as §2
Rattus norvegicus [24] = experiment: Tested in vivo for the biodistribution in rat fat at 1 hour after intravenous dose of 15 microCi of drug in 10%ethanol saline; assay type: ADME, organism-based, Adipose tissue; how it was run: as §3
Rattus norvegicus [25] = experiment: Tested in vivo for the biodistribution in rat uterus at 1 hour after intravenous dose of 15 microCi of drug in 10%ethanol saline; assay type: ADME, organism-based; how it was run: as §1
Rattus norvegicus [26] = experiment: Tested in vivo for the biodistribution in rat bone at 1 hour after intravenous dose of 15 microCi of the drug and 15 ug of estradiol; assay type: ADME, organism-based, Bone element
Rattus norvegicus [27] = experiment: Tested in vivo for the biodistribution in rat kidney at 1 hour after intravenous dose of 15 microCi of drug in 10%ethanol saline; assay type: ADME, organism-based; how it was run: as §3
Rattus norvegicus [28] = experiment: Tested in vivo for the biodistribution in rat bone after 3 hours following an intravenous dose of 15 microCi of drug in 10%ethanol saline; assay type: ADME, organism-based, Bone element; how it was run: as §3
Rattus norvegicus [29] = experiment: Tested in vivo for the biodistribution in rat muscle at 1 hour after intravenous dose of 15 microCi of the drug and 15 ug of estradiol; assay type: ADME, organism-based, Muscle tissue; how it was run: as §2
Rattus norvegicus [30] = experiment: Tested in vivo for the biodistribution in rat thymus at 1 hour after intravenous dose of 15 microCi of drug in 10%ethanol saline; assay type: ADME, organism-based; how it was run: as §2
Rattus norvegicus [31] = experiment: Tested in vivo for the biodistribution in rat fat after 3 hours following an intravenous dose of 15 microCi of drug in 10%ethanol saline; assay type: ADME, organism-based, Adipose tissue; how it was run: as §3
[32] = biological target: T1, Estrogen receptor (Rattus norvegicus); remark: listed apart in the source
Rattus norvegicus [33] = experiment: Tested in vivo for the biodistribution in rat uterus/muscle at 1 hour after intravenous dose of 15 microCi of the drug and 15 ug of estradiol; assay type: ADME, organism-based, Muscle tissue; how it was run: as §1
Rattus norvegicus [34] = experiment: Tested in vivo for the biodistribution in rat uterus/blood after 3 hours following an intravenous dose of 15 microCi of drug in 10%ethanol saline; assay type: ADME, organism-based; how it was run: as §1
[35] = biological target: T3, Sex hormone-binding globulin (Homo sapiens) (UniProt P04278); experiment: Relative binding affinity against sex steroid binding protein (SBP)
T3 sequence (whole entry): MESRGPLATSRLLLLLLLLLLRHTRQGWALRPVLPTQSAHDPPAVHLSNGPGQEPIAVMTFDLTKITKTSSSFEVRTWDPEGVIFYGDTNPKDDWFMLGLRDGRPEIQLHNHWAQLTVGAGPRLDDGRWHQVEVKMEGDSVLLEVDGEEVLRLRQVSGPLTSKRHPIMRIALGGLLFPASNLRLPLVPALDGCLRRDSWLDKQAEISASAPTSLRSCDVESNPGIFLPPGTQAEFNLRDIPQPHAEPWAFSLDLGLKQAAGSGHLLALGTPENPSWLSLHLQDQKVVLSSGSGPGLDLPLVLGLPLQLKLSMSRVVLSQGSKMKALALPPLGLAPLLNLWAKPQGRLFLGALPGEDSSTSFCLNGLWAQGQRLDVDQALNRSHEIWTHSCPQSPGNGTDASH

Rattus norvegicus [36] = experiment: Tested in vivo for the biodistribution in blood of female rat after 3 hours following an intravenous dose of 15 microCi of drug in 10%ethanol saline; assay type: ADME, organism-based; how it was run: as §3
Rattus norvegicus [37] = experiment: Tested in vivo for the biodistribution in rat ovaries at 1 hour after intravenous dose of 15 microCi of the drug and 15 ug of estradiol; assay type: ADME, organism-based, Female gonad; how it was run: as §2
Rattus norvegicus [38] = experiment: Tested in vivo for the biodistribution in rat bone at 1 hour after intravenous dose of 15 microCi of drug in 10%ethanol saline; assay type: ADME, organism-based, Bone element; how it was run: as §3

SMILES: CC[C@H]1C[C@]2(C)[C@@H](O)[C@@H](F)C[C@H]2[C@@H]2CCc3cc(O)ccc3[C@@H]12
- Injected (Rattus norvegicus [1]): 22.88%
- Injected (Rattus norvegicus [2]): 2.331%
- Injected (Rattus norvegicus [3]): 2.991%
- Injected (Rattus norvegicus [4]): 0.186%
- NSB [5]: 1.6
- Injected (Rattus norvegicus [6]): 0.202%
- Injected (Rattus norvegicus [7]): 2.742%
- Injected (Rattus norvegicus [8]): 1.214%
- Injected (Rattus norvegicus [9]): 0.453%
- logP [10]: 3.72
- Injected (Rattus norvegicus [11]): 0.307%
- Injected (Rattus norvegicus [12]): 1.716%
- Injected (Rattus norvegicus [13]): 1.822%
- Injected (Rattus norvegicus [14]): 0.108%
- Injected (Rattus norvegicus [15]): 1.413%
- Injected (Rattus norvegicus [16]): 6.89%
- Injected (Rattus norvegicus [17]): 1.054%
- Injected (Rattus norvegicus [18]): 6.3%
- Injected (Rattus norvegicus [19]): 52.37%
- Injected (Rattus norvegicus [20]): 10.81%
- relative binding affinity (RBA) [21]: 0.079
- Injected (Rattus norvegicus [22]): 3.615%
- Injected (Rattus norvegicus [23]): 0.513%
- Injected (Rattus norvegicus [24]): 1.692%
- Injected (Rattus norvegicus [25]): 5.57%
- Injected (Rattus norvegicus [26]): 1.057%
- Injected (Rattus norvegicus [27]): 2.534%
- Injected (Rattus norvegicus [28]): 1.077%
- Injected (Rattus norvegicus [29]): 0.189%
- Injected (Rattus norvegicus [30]): 0.779%
- Injected (Rattus norvegicus [31]): 1.294%
- BSI [32]: 158
- Injected (Rattus norvegicus [33]): 7.11%
- Injected (Rattus norvegicus [34]): 82.19%
- relative binding affinity (RBA) [35]: 0.55
- Injected (Rattus norvegicus [36]): 0.084%
- Injected (Rattus norvegicus [37]): 1.063%
- Injected (Rattus norvegicus [38]): 0.889%
